Results filed as inconclusive are left out.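 How the source made its calls, unless noted: active means RAM network inhibition above 8.4% in each of two replicates, 3 SD over the compound average; inconclusive means above 8.4% inhibition in only one replicate; inactive means 8.4% inhibition or less in each replicate.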
How the values were obtained:
[1] = S. cerevisiae growth inhibition in permissive medium (OD615), pilot counter-assay for S. cerevisiae lifespan shortening project, permissive growth control (AID 705;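 active means growth inhibition above 25% in both replicates, a cutoff set 3 SD above the mean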); conditions: OD615, 24 h, at 10 µM, active compounds read high
How it was run: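 System: engineered DeaD yeast; Medium: permissive raffinose/galactose medium; Compound dosing: 10 µM single dose, 0.25% DMSO; Incubation: 4 h cell pre-growth, 24 h exposure at 30 °C; Technique: OD at 615 nm; Evaluation: growth inhibition from lowered OD615 after 24 h.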

[2] = S. cerevisiae growth inhibition in restrictive medium, OD615, pilot screen, restrictive growth control, yeast lifespan reduction project (AID 706;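 active means growth inhibition above a set limit, 3 SD over mean compound inhibition, in both replicates, cut at about 43% in these data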;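 further: modified DeaD lifespan yeast strain shifted to restrictive glucose medium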); conditions: OD615, 48 h, at 10 µM, active compounds read high
How it was run: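 Material: modified S. cerevisiae; buffer or medium: CSMM-D glucose medium; doses: one concentration, 10 µM final, 0.25% DMSO; incubation: 48 h compound exposure at 30 °C; detection: optical density at 615 nm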

[3] = doxorubicin toxicity protection in MRP-1 cells – H69AR cells, CellTiter-Glo, duplicate, MRP-1 activator project, pilot screen (AID 807;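 active means viability increase at or above a cutoff of the median across tested compounds plus 3 SD, cut at about 8.5% in these data, passing the limit was not always enough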;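 further: compound pretreatment 18-22 h then 72 h combined with doxorubicin; 0% = doxorubicin alone and 100% = vehicle without doxorubicin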); conditions: H69AR viability with doxorubicin, CellTiter-Glo luminescence; at 10 µM; active compounds read high
[4] = viability of HCT116 without oncogenic beta-catenin – human colon tumor cells, pilot screen (AID 823;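 active means cell viability at or below a set limit in both duplicate runs, the limit being the all-compound median minus 4 SD, cut at about 23% in these data, passing the limit was not always enough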;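 further: 0% = wells killed by 20 µM Hyamine and 100% = untreated DMSO cell wells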); conditions: HCT116 beta-catenin knockout viability, CellTiter-Glo, 60 h; at 10 µM; active compounds read low
[5] = viability of PTEN-null HCT116 cells – cell-based, HCT116 clonal line, CellTiter-Glo, pilot screen (AID 824;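 active means viability at or below 27.92% in each of two runs, the all-compound median minus 4 SD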;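 further: 0% = 20 µM Hyamine control and 100% = vehicle cell control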); conditions: HCT116 PTEN-deleted viability, 60 h, at 10 µM, active compounds read low
[6] = RAM pathway blockade in budding yeast – dse1pr::URA3 reporter, 5-FOA selection, pilot screen (AID 869;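 active means inhibition over a set limit, the all-compound mean plus 3 SD, in both replicate runs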;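 further: 0% = DMSO wells with no growth and 100% = 10 µM 1-NA-PP1 with full growth; RAM network block rescues cells from 5-FOA so hits raise OD615 growth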); conditions: S. cerevisiae dse1pr::URA3 5-FOA growth, OD615, 2 d; at 10 µM; active compounds read high; strain carries analog-sensitive mutant Cbk1 kinase
[7] = RAM signaling pathway blockade in yeast – S. cerevisiae, Pdr1DBD-CYC8 efflux-inhibited sensitized strain, primary screen (AID 1298);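 further: 0% = DMSO untreated cells without growth and 100% = 10 µM 1-NA-PP1 full growth; higher means more yeast growth rescued from 5-FOA killing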; conditions: S. cerevisiae cbk1-as DSE1-URA3 strain, 5-FOA growth OD615, 2 d; at 50 µM; active compounds read high

N#CC1=C2SCN(c3ccc(F)cc3)CN2C(=O)CC1c1cccc(F)c1 (stereo not drawn)
inactive: growth inhibition [1] 4.17% | growth inhibition [2] 7.57% | viability increase [3] -2.71% | viability [4] 104% | viability [5] 96.7% | inhibition [6] 1.06% | RAM network inhibition [7] 7.08%

CC(=O)c1ccc(OCC(O)CN2CCCC(C)C2)cc1 (stereo not drawn)
inactive: growth inhibition [1] 5.32% | growth inhibition [2] -4.29% | viability increase [3] -0.81% | viability [4] 99.3% | viability [5] 96.7% | inhibition [6] 1.98% | RAM network inhibition [7] 5.23%

O=C(NCCCN1CCCC1=O)c1ccccc1NS(=O)(=O)c1ccc(F)cc1
inactive: growth inhibition [1] -7.5% | growth inhibition [2] -22% | viability increase [3] -2.44% | viability [4] 88.9% | viability [5] 94.1% | inhibition [6] 1.57% | RAM network inhibition [7] 5.37%

Oc1c(C(c2ccccc2)N2CCN(Cc3ccccc3)CC2)sc2ncnn12 (stereo not drawn)
inactive: growth inhibition [1] -6.68% | growth inhibition [2] -5.08% | viability increase [3] 1.62% | viability [4] 89.7% | viability [5] 84.7% | inhibition [6] 1.79% | RAM network inhibition [7] 0.68%

CCOC(=O)c1c(-c2ccccc2)c(C(C)=O)c(=O)n(C)c1C
inactive: growth inhibition [1] -19% | growth inhibition [2] -9.79% | viability increase [3] -3.81% | viability [4] 95.9% | viability [5] 94.1% | inhibition [6] 4.63% | RAM network inhibition [7] 1.72%

CCOc1ccc(-c2cc(NC(=O)Cn3ncc4c3-c3ccccc3OC4)on2)cc1OCC
inactive: growth inhibition [1] -7.96% | growth inhibition [2] -3.25% | viability increase [3] 1.4% | viability [4] 98.8% | viability [5] 91.2% | inhibition [6] 1.22% | RAM network inhibition [7] -0.17%

CCOC(=O)c1csc(NC(=O)C(C)(C)C)n1
inactive: growth inhibition [1] -6.04% | growth inhibition [2] -0.045% | viability increase [3] 2.71% | viability [4] 105% | viability [5] 98.8% | inhibition [6] 0.48% | RAM network inhibition [7] -1.57%

CCOCCn1c(N(C)Cc2ccccc2)nc2c1c(=O)[nH]c(=O)n2C
inactive: growth inhibition [1] -10.9% | growth inhibition [2] -6.11% | viability increase [3] 0.04% | viability [4] 101% | viability [5] 95.6% | inhibition [6] 0.985% | RAM network inhibition [7] 5.77%

CCCOC(=O)C1C2C=CC3(CN(c4ccc(Cl)c(F)c4)C(=O)C13)O2 (stereo not drawn)
inactive: growth inhibition [1] 4.25% | growth inhibition [2] 0.67% | viability increase [3] -2.67% | viability [4] 93.4% | viability [5] 86.5% | inhibition [6] -0.06% | RAM network inhibition [7] 1.54%

COc1ccc(N2C(=O)CCC(C(=O)Nc3ccccn3)C2c2ccc(OC)c(OC)c2)cc1 (stereo not drawn)
inactive: growth inhibition [1] 0.15% | growth inhibition [2] -9.93% | viability increase [3] -0.12% | viability [4] 96.2% | viability [5] 96.9% | inhibition [6] 1.64% | RAM network inhibition [7] 0.04%

CCOC(=O)Cn1c(=O)oc2cc(S(=O)(=O)N3CCC(N4CCCCC4)CC3)ccc21
inactive: growth inhibition [1] -7.51% | growth inhibition [2] -9.77% | viability increase [3] 0.75% | viability [4] 101% | viability [5] 105% | inhibition [6] 1.06% | RAM network inhibition [7] 0.21%

COc1ccc(C2C3=C(CC(c4ccco4)CC3=O)Nc3ccccc3N2C(C)=O)cc1 (stereo not drawn)
inactive: growth inhibition [1] -19% | growth inhibition [2] -16.4% | viability increase [3] -2.47% | viability [4] 93.5% | viability [5] 102% | inhibition [6] 1.25% | RAM network inhibition [7] 0.96%

CCn1c(=O)cc(O)c2ccccc21
inactive: growth inhibition [1] 1.77% | growth inhibition [2] -10.1% | viability increase [3] -1.68% | viability [4] 99% | viability [5] 94% | inhibition [6] 2.01% | RAM network inhibition [7] 1.28%

CC(C)c1cc(N2CCN(C(=O)c3ccco3)CC2)n2c(nc3ccccc32)c1C#N
inactive: growth inhibition [1] -3.91% | growth inhibition [2] 0.12% | viability increase [3] -5.67% | viability [4] 94.1% | viability [5] 91.6% | inhibition [6] 2.04% | RAM network inhibition [7] 3.57%

CCc1nnc(NC(=O)c2cccs2)s1
inactive: growth inhibition [1] -21.3% | growth inhibition [2] -3.98% | viability increase [3] 2.17% | viability [4] 102% | viability [5] 90.1% | inhibition [6] 1.29% | RAM network inhibition [7] 0.32%

O=C(Nc1cccc(F)c1)c1ccc(S(=O)(=O)N2CCCC2)cc1
inactive: growth inhibition [1] -3.88% | growth inhibition [2] 0% | viability increase [3] 1.26% | viability [4] 101% | viability [5] 97% | inhibition [6] 1.78% | RAM network inhibition [7] -0.43%

Cc1ccccc1S(=O)(=O)Cc1ccc(C(=O)N2CCN(C3CCCCC3)CC2)o1
inactive: growth inhibition [1] -9.92% | growth inhibition [2] -5.71% | viability increase [3] -1.48% | viability [4] 95.1% | viability [5] 89.6% | inhibition [6] 0.385% | RAM network inhibition [7] 4.62%

CCOC(=O)C1CCN(C(=O)COc2cc(C)c(Br)c(C)c2)CC1
inactive: growth inhibition [1] -2.41% | growth inhibition [2] -16.5% | viability increase [3] -3.43% | viability [4] 94.4% | viability [5] 85.3% | inhibition [6] 1.47% | RAM network inhibition [7] 1.59%

COc1ccc(/C(N)=C/C(=O)C(C)(C)C)cc1
inactive: growth inhibition [1] -14.2% | growth inhibition [2] -11.6% | viability increase [3] 0.55% | viability [4] 96.1% | viability [5] 98.2% | inhibition [6] 2.5% | RAM network inhibition [7] 4.84%

CCc1ccccc1NC(=O)c1cc2sccc2n1C
inactive: growth inhibition [1] -8.19% | growth inhibition [2] 0.86% | viability increase [3] 1.11% | viability [4] 90.4% | viability [5] 80.3% | inhibition [6] 0.28% | RAM network inhibition [7] 4.98%

O=C(CSCCNS(=O)(=O)c1ccccc1)Nc1ccccc1
inactive: growth inhibition [1] -6.82% | growth inhibition [2] -4.2% | viability increase [3] -2.84% | viability [4] 91% | viability [5] 91.6% | inhibition [6] 1.77% | RAM network inhibition [7] 0.37%

Cc1ccc(C2c3c(oc4cc(C)c(C)cc4c3=O)C(=O)N2CCCN2CCOCC2)cc1 (stereo not drawn)
inactive: growth inhibition [1] -5.16% | growth inhibition [2] -18.6% | viability increase [3] -4.87% | viability [4] 83.3% | viability [5] 90% | inhibition [6] 3.33% | RAM network inhibition [7] -0.94%

C=CCN1C(=Nc2ccccc2)SC/C1=C\C(=O)OC
inactive: growth inhibition [1] -14.6% | growth inhibition [2] -4.42% | viability increase [3] -2.34% | viability [4] 89% | viability [5] 89.8% | inhibition [6] 0.81% | RAM network inhibition [7] 6.77%

CCc1ncc(C(=O)c2ccc(OC)cc2)n1C
inactive: growth inhibition [1] 1.37% | growth inhibition [2] -0.315% | viability increase [3] 3.42% | viability [4] 105% | viability [5] 104% | inhibition [6] 0.225% | RAM network inhibition [7] 5.28%
